Measurements from ChEMBL document CHEMBL1157342, “Isolation of gelsedine-type indole alkaloids from Gelsemium elegans and evaluation of the cytotoxic activity of gelsemium alkaloids for A431 epidermoid carcinoma cells” (J Nat Prod, 2006).
pEC50: −log10 of the molar value.

Test system: A-431
Experiment: Cytotoxicity against human A431 cells after 48 hrs by trypan blue test
Type: functional, cell-based
Settings: A-431, 48 h
Method in brief: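 A431 human epidermoid carcinoma cells were grown at 5% CO2, 37 °C, seeded in 12-well plates at 1 × 10^5 cells/well and treated at semiconfluence (about 5 × 10^5 cells/well). DMSO stocks (100 mM) were diluted in serum-free RPMI-1640 to 10 nM–100 µM final, with DMSO below 0.1%. After 48 h, cells were counted in a Bürker-Türk chamber with trypan blue. Survival was expressed as % of untreated control. EC50 was taken from three independent experiments, mean ± SEM.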

Structure (SMILES)	pEC50
C=C[C@]12CN(C)[C@@H]3[C@H]4CO[C@H](C[C@H]41)[C@]1(C(=O)Nc4ccccc41)[C@@H]32 [GELSEMINE]	< 4.00
CC[C@H]1N[C@H]2C[C@@]3(C(=O)N(OC)c4ccccc43)[C@H]3C[C@@H]1[C@@H]2CO3 [GELSEDINE]	6.46
CCC(=O)[C@]12N[C@H]3C[C@@]4(C(=O)N(OC)c5ccccc54)[C@H](OC[C@H]31)[C@@H]2O [GELSEMOXONINE]	< 4.00
CC[C@H]1N[C@H]2C[C@@]3(C(=O)N(OC)c4cc(OC)ccc43)[C@H]3C[C@@H]1[C@@H]2CO3 [GELSEMICINE]	6.12
CCC1=N[C@H]2C[C@@]3(C(=O)N(OC)c4ccccc43)[C@@H]3OC[C@H]2[C@H]1[C@H]3OC(C)=O	6.60
CCC1=N[C@H]2C[C@@]3(C(=O)N(OC)c4ccccc43)[C@@H]3OC[C@H]2[C@@]1(O)[C@H]3OC(C)=O	4.44
CCC1=N[C@H]2C[C@@]3(C(=O)N(OC)c4cc(OC)ccc43)[C@@H]3OC[C@H]2[C@H]1[C@H]3O	< 4.00
C=C[C@@]12CN(C)[C@H]3C[C@]14C(=Nc1ccccc14)[C@@H]1C[C@@H]2[C@@H]3CO1 [KOUMINE]	< 4.00
CCC1=N[C@H]2C[C@@]3(C(=O)N(OC)c4ccccc43)[C@@H]3OC[C@H]2[C@@]1(O)[C@H]3O	5.89
C/C=C1\CN(C)[C@H]2C[C@@]3(C(=O)N(OC)c4cc(OC)ccc43)[C@H]3C[C@@H]1[C@@H]2CO3	< 4.00
C/C=C1\CN(C)[C@H]2C[C@@]3(C(=O)N(OC)c4ccccc43)[C@H]3C[C@@H]1[C@@H]2CO3 [HUMANTENINE]	< 4.00
CCC1=N[C@H]2C[C@@]3(C(=O)N(OC)c4ccccc43)[C@@H]3OC[C@H]2[C@H]1[C@H]3O	< 4.00
CCC1=N[C@H]2C[C@@]3(C(=O)N(OC)c4ccccc43)[C@H]3C[C@@H]1[C@@H]2CO3 [GELSENICINE]	4.43
C/C=C1\CN2[C@H]3Cc4c([nH]c5ccccc45)[C@@H]2C[C@@H]1C3(CO)C(=O)OC (some centres undefined)	< 4.00
